According to ChEMBL document CHEMBL1629439, “High-throughput identification of antibacterials against methicillin-resistant Staphylococcus aureus (MRSA) and the transglycosylase” (Bioorg Med Chem, 2010):
Converted amounts (≈) assume the structure as drawn.

How the values were obtained:
[1] = Inhibition of transglycosylase assessed as inhibition of NBD- labelled lipid II polymerization at 100 uM
Procedure, shortened: (§1)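 100 µM NBD-labelled lipid II incubated 30 min with full-length PBP (EC, SA or Mtb) and 10 ng/µl N-acetylmuramidase in 50 mM Tris-HCl pH 8.0, 10 mM MgCl2, 0.1% Triton X-100, 10% DMSO, 15% MeOH. Supernatant run on anion-exchange HPLC with 20 mM–0.5 M ammonium acetate gradient. Inhibition calculated from substrate peak-area percentage. IC50 determined. S. aureus strains share one SA enzyme.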

[2] = Displacement of fluorescein-labeled moenomycin from transglycosylase at 100 uM after 30 mins by fluorescence anisotropy binding assay
Staphylococcus aureus [3] = test: Antimicrobial activity against oxacillin- and methicillin-resistant Staphylococcus aureus isolate Sa-OXA-R2 after 18 to 24 hrs by alamar blue assay; type: functional
Procedure, shortened: (§2)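 Broth microdilution per NCCLS standard, Mueller-Hinton broth, 8-point twofold dilutions; exponentially growing cells at 5 10^5 cells/ml with compound, 18–24 h at 37 C; 20% Alamar blue added, fluorescence read; MIC90 taken as lowest concentration preventing at least 90% growth.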

Bacillus subtilis = test: Antimicrobial activity against Bacillus subtilis ATCC 23857 after 18 to 24 hrs by alamar blue assay; type: functional
Procedure, shortened: (§3)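 Broth microdilution per NCCLS in Mueller-Hinton broth, 8-point twofold dilutions, 384-well format. Exponential-phase cells at 5 × 10^5 cells/ml incubated with compound 18–24 h at 37 °C, then 20% Alamar blue added and fluorescence read. MIC90 taken as the lowest concentration preventing at least 90% bacterial growth.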

Escherichia coli = test: Antimicrobial activity against Escherichia coli ATCC […] after 18 to 24 hrs by alamar blue assay; type: functional; details: Escherichia coli; read-out: MIC; procedure, shortened: as §3
Pseudomonas aeruginosa = test: Antimicrobial activity against Pseudomonas aeruginosa ATCC 25619 after 18 to 24 hrs by alamar blue assay; type: functional; details: Pseudomonas aeruginosa, ATCC 25619; read-out: MIC; procedure, shortened: as §3
Acinetobacter baumannii = test: Antimicrobial activity against Acinetobacter baumannii ATCC 49139 after 18 to 24 hrs by alamar blue assay; type: functional; details: Acinetobacter baumannii, ATCC 49139; read-out: MIC; procedure, shortened: as §3
[4] = tested on: Stenotrophomonas maltophilia; test: Antimicrobial activity against Stenotrophomonas maltophilia ATCC 13637 after 18 to 24 hrs by alamar blue assay; type: functional; details: Stenotrophomonas maltophilia, ATCC 13637; read-out: MIC; procedure, shortened: as §3
Serratia marcescens = test: Antimicrobial activity against Serratia marcescens ATCC 14756 after 18 to 24 hrs by alamar blue assay; type: functional; details: Serratia marcescens, ATCC 14756; read-out: MIC; procedure, shortened: as §3
[5] = tested on: Mycolicibacterium smegmatis; test: Antimicrobial activity against Mycobacterium smegmatis BCRC 11565 after 18 to 24 hrs by alamar blue assay; type: functional; details: Mycolicibacterium smegmatis, BCRC 11565; read-out: MIC; procedure, shortened: as §3
Staphylococcus aureus [6] = test: Antimicrobial activity against methicillin-resistant Staphylococcus aureus isolate NTUH4722 after 18 to 24 hrs by alamar blue assay; type: functional; procedure, shortened: as §2
Staphylococcus aureus [7] = test: Antimicrobial activity against methicillin-resistant Staphylococcus aureus ATCC 33592 after 18 to 24 hrs by alamar blue assay; type: functional; details: Staphylococcus aureus, ATCC 33592; read-out: MIC; procedure, shortened: as §2
Staphylococcus aureus [8] = test: Antimicrobial activity against Staphylococcus aureus ATCC 29213 after 18 to 24 hrs by alamar blue assay
[9] = Inhibition of transglycosylase assessed as inhibition of NBD- labelled lipid II polymerization; procedure, shortened: as §1

Compound	inhibition [1] [%]	inhibition [2] [%]	MIC (Staphylococcus aureus [3]) [µg/mL]	MIC (Bacillus subtilis) [µg/mL]	MIC (Escherichia coli) [µg/mL]	MIC (Pseudomonas aeruginosa) [µg/mL]	MIC (Acinetobacter baumannii) [µg/mL]	MIC [4] [µg/mL]	MIC (Serratia marcescens) [µg/mL]	MIC [5] [µg/mL]	MIC (Staphylococcus aureus [6]) [µg/mL]	MIC (Staphylococcus aureus [7]) [µg/mL]	MIC (Staphylococcus aureus [8]) [µg/mL]	IC90 [9] [µM]
Cc1ccc(-c2cc(C(=O)Oc3cccc(C)c3)no2)cc1	0	96	–	–	–	–	–	–	–	–	–	–	–	–
O=C(Nc1ccc(Cl)c(Cl)c1)c1cc(Cl)ccc1NS(=O)(=O)c1ccc(Cl)cc1	0	98	0.25 (≈ 0.51 µM)	< 0.03	> 256	> 256	> 256	> 256	> 256	> 64	0.25 (≈ 0.51 µM)	0.25 (≈ 0.51 µM)	0.25 (≈ 0.51 µM)	–
CN1C(=O)c2ccccc2Sc2ccc(NC(=O)c3ccc([N+](=O)[O-])o3)cc21	0	91	2 (≈ 5.06 µM)	0.06 (≈ 0.152 µM)	256 (≈ 647 µM)	128 (≈ 324 µM)	12 (≈ 30.3 µM)	32 (≈ 80.9 µM)	32 (≈ 80.9 µM)	0.5 (≈ 1.26 µM)	0.5 (≈ 1.26 µM)	1 (≈ 2.53 µM)	2 (≈ 5.06 µM)	–
Cc1ccc(Nc2nc3nonc3nc2Nc2cccc(C(F)(F)F)c2)cc1Cl	0	90	–	–	–	–	–	–	–	–	–	–	–	–
Cc1c(CCC(=O)O)c(=O)oc2c(C)c3occ(-c4ccc(Cl)cc4)c3cc12	0	97	2.5 (≈ 6.3 µM)	> 64	> 256	> 256	> 256	> 256	> 256	1 (≈ 2.52 µM)	2.5 (≈ 6.3 µM)	1.25 (≈ 3.15 µM)	2.5 (≈ 6.3 µM)	–
O=C(Nc1cccc2cccnc12)c1ccc([N+](=O)[O-])o1	0	90	2 (≈ 7.06 µM)	0.06 (≈ 0.212 µM)	256 (≈ 904 µM)	128 (≈ 452 µM)	12 (≈ 42.4 µM)	32 (≈ 113 µM)	32 (≈ 113 µM)	0.5 (≈ 1.77 µM)	2 (≈ 7.06 µM)	2 (≈ 7.06 µM)	2 (≈ 7.06 µM)	–
Cc1ccc(OC(=O)c2cc(-c3ccc(C)c(C)c3)on2)c(C)c1	0	95	–	–	–	–	–	–	–	–	–	–	–	–
O=C(Nc1ccc(C(F)(F)F)cc1)N1CCN(c2nc(CCc3ccccc3)nc3sc4c(c23)CCCC4)CC1	0	90	–	–	–	–	–	–	–	–	–	–	–	–
C(=C\c1nc([P+](c2ccccc2)(c2ccccc2)c2ccccc2)c(N2CCCCCC2)o1)/c1ccccc1	0	97	–	–	–	–	–	–	–	–	–	–	–	–
CCn1cc(C(=O)O)c(=O)c2cc(F)c(N3CCN(C(=O)c4cccc(C)c4)CC3)cc21	0	93	–	–	–	–	–	–	–	–	–	–	–	–
O=C(Nc1ccc(S(=O)(=O)c2nc3ccccc3s2)c(Cl)c1)c1cc(Cl)cc(Cl)c1O	–	–	≤ 0.03	< 0.03	8 (≈ 15.6 µM)	16 (≈ 31.1 µM)	16 (≈ 31.1 µM)	16 (≈ 31.1 µM)	16 (≈ 31.1 µM)	0.5 (≈ 0.973 µM)	≤ 0.03	4 (≈ 7.78 µM)	8 (≈ 15.6 µM)	100
O=C(c1ccc(NC(=O)c2cc(Br)cc(Br)c2O)c(Cl)c1)c1cccs1	–	–	≤ 0.03	< 0.03	8 (≈ 15.5 µM)	16 (≈ 31 µM)	16 (≈ 31 µM)	16 (≈ 31 µM)	16 (≈ 31 µM)	0.5 (≈ 0.97 µM)	≤ 0.03	4 (≈ 7.76 µM)	4 (≈ 7.76 µM)	> 100
O=C(c1ccc(Cl)cc1)c1cc(NC(=O)c2cc(I)cc(I)c2O)ccc1Cl	–	–	≤ 0.03	< 0.03	8 (≈ 12.5 µM)	16 (≈ 25.1 µM)	16 (≈ 25.1 µM)	16 (≈ 25.1 µM)	16 (≈ 25.1 µM)	0.5 (≈ 0.784 µM)	≤ 0.03	4 (≈ 6.27 µM)	≤ 2	100
O=C(c1ccc(Cl)cc1)c1ccc(NC(=O)c2cc(Br)cc(Br)c2O)cc1Cl	–	–	≤ 0.03	< 0.03	8 (≈ 14.7 µM)	16 (≈ 29.4 µM)	16 (≈ 29.4 µM)	16 (≈ 29.4 µM)	16 (≈ 29.4 µM)	0.5 (≈ 0.919 µM)	≤ 0.03	4 (≈ 7.35 µM)	≤ 2	100
Cc1ccc(C)c(C(=O)c2cc(NC(=O)c3cc(Br)cc(Br)c3O)ccc2Oc2ccc(Cl)cc2)c1	–	–	≤ 0.03	< 0.03	8 (≈ 12.7 µM)	16 (≈ 25.4 µM)	16 (≈ 25.4 µM)	16 (≈ 25.4 µM)	16 (≈ 25.4 µM)	0.5 (≈ 0.794 µM)	≤ 0.03	32 (≈ 50.8 µM)	8 (≈ 12.7 µM)	> 100
O=C(Nc1ccc(Oc2cc3ccccc3cc2Cl)c(Cl)c1)c1cc(Br)cc(Br)c1O	–	–	≤ 0.03	< 0.03	8 (≈ 13.7 µM)	16 (≈ 27.5 µM)	16 (≈ 27.5 µM)	16 (≈ 27.5 µM)	16 (≈ 27.5 µM)	0.5 (≈ 0.859 µM)	≤ 0.03	4 (≈ 6.87 µM)	4 (≈ 6.87 µM)	100
Cc1ccc(C(=O)c2cc(Cl)cc(NC(=O)c3cc(Br)cc(Br)c3O)c2Cl)cc1	–	–	> 4	< 0.03	8 (≈ 14.3 µM)	16 (≈ 28.7 µM)	16 (≈ 28.7 µM)	16 (≈ 28.7 µM)	16 (≈ 28.7 µM)	0.5 (≈ 0.896 µM)	> 4	> 4	> 4	100
